Laboratory results reported in publication PMC12238435 (EJNMMI Radiopharmacy and Chemistry, 2025).
Where two headings read alike, the source gives them in different places. One block for each compound: values may come before it.

Legend:
[1] = ref Dillemuth et al. [2025]; cited from earlier work
[2] = test system: intracranial BT12 glioblastoma xenografts; assay: PET imaging of mice with intracranial BT12 glioblastoma xenografts; assay type: in vivo, mouse; conditions: for SUV in healthy brain: i.v.
How it was run: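 Mice were imaged 21 days after intracranial BT12 inoculation, under 1–2% isoflurane on a heating pad. Non-contrast HRCT came first, then the tracer (4.70 ± 0.44 MBq, 0.10 ± 0.06 µg) i.v. via tail-vein cannula and 60-min dynamic list-mode PET. For blocking, the MCT1 inhibitor (1.1 mg/kg) was given i.v. 15 min before tracer. SUV was corrected for injected dose, body weight and tail/cannula residue; TBR was also derived. Data are mean ± SD, unpaired t-test.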

[3] = Ex vivo biodistribution in mice with glioblastoma; parameters: species or system mouse; conditions: no blocking, 60 min postinjection, gamma counting, mean, n=7 ([18F]FNA-N-CooP), n=4 ([18F]FNA)
[4] = In vivo stability analysis; parameters: species or system mouse; conditions: mice with BT12 glioblastoma, i.v.
How it was run: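 After 60-min dynamic PET following tail-vein i.v. injection of the 18F-labelled peptide tracer, heparinized blood was centrifuged (2,100 × g, 5 min). Plasma was deproteinized with an equal volume of acetonitrile (14,000 × g, 3 min, RT), and fractions were gamma-counted. Protein-free plasma and acetonitrile-extracted brain homogenate were run on radio-HPLC (C18, 0.1% TFA water/acetonitrile, 12–80% B gradient). Peaks were assigned by reference retention times and co-injection.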

[5] = test system: monocarboxylate transporter 1 (MCT1); conditions: AZD3965 1.1 mg/kg; same mouse model; ref Dillemuth et al. [2025]; cited from earlier work
[6] = PET, glioblastoma mice, no blocking, mean ± SD, n = 4
[7] = PET, no blocking, single mouse (one of two)

tumor-to-brain ratio (TBR) [2, 6]: 1.51 ± 0.08 | SUV in healthy brain [2, 6]: 0.59 ± 0.05
Compound: O=C(O)c1ccc([18F])nc1 [[^18F]FNA, 6-[^18F]fluoronicotinic acid, reference compound]
in vivo stability [1]: stable in vivo

TBR [2, 7]: 1.28 | tumor SUV [2, 7]: 0.16
Compound: FB-CGLSGLGVA-NH2 [[^18F]FB-N-CooP]

%ID/g Kidney [3]: 8.88 ± 6.16 %ID/g | %ID/g Urine [3]: 772.29 ± 373.58 %ID/g | in vivo stability [4]: not stable in vivo | SUV in tumor, blocking with AZD3965 ([2]; AZD3965 1.1 mg/kg i.v. 15 min before tracer, single mouse (one of two)): 0.17 | SUV in healthy brain [2, 6]: 0.11 ± 0.02
Compound: FNA-CGLSGLGVA-NH2 [[^18F]FNA-N-CooP]

Compound: Cc1[nH]nc(C(F)(F)F)c1Cc1sc2c(c1C(=O)N1C[C@](C)(O)CO1)c(=O)n(C)c(=O)n2C(C)C [AZD3965]
reduction of glioblastoma uptake of [^18F]FNA [5]: 76%
